In ChEMBL document CHEMBL1142339, “Carbamoylphosphonate matrix metalloproteinase inhibitors 6: cis-2-aminocyclohexylcarbamoylphosphonic acid, a novel orally active antimetastatic matrix metalloproteinase-2 selective inhibitor--synthesis and pharmacodynamic and pharmacokinetic analysis” (J Med Chem, 2008):

Legend:
[1] = Reduction of metastasis formation in SCID mouse bearing human prostate tumor cells at 50 mg/kg, ip; assay type: functional; parameters: scale not given: the % may be the effect or the level left; conditions: route intraperitoneal
Summary of the method: (§1)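 Luciferase-transfected human prostate tumour cells implanted orthotopically into the prostate of SCID mice; daily ip dosing except weekends for six weeks. Primary tumour growth and metastasis followed weekly by luciferin bioluminescence imaging with a CCD camera.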

[2] = Apparent permeability in C57B1 mouse jejunum in using diffusion chamber; assay type: ADME, tissue-based
[3] = Apparent permeability in C57B1 mouse colon in using diffusion chamber; assay type: ADME, tissue-based; conditions: not told
[4] = Tmax in C57B1 mouse at 150 mg/kg, po; assay type: ADME, organism-based; parameters: dose 150 mg/kg, route oral; conditions: in vivo
Summary of the method: (§2)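 Compound dissolved in normal saline/water 60/40 (20 mg/mL). Rats: fasted 12 h before and first 12 h; blood sampled 5–240 min after iv, to 8 h oral, to 24 h ip; urine collected at 24 and 48 h in metabolic cages. Mice (22–25 g, fasted 12 h): portal-vein blood under ether at 0–720 min, one mouse per time point. Plasma quantified by HPLC-MS with acyclovir internal standard.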

[5] = Cmax in C57B1 mouse at 150 mg/kg, po; assay type: ADME, organism-based; parameters: dose 150 mg/kg, route oral; conditions: in vivo; summary of the method: as §2
[6] = AUC in C57B1 mouse at 150 mg/kg, po; assay type: ADME, organism-based; parameters: dose 150 mg/kg, route oral; conditions: plasma; summary of the method: as §2
[7] = Half life in C57B1 mouse at 150 mg/kg, po; assay type: ADME, organism-based; parameters: dose 150 mg/kg, route oral; conditions: in vivo; summary of the method: as §2
Mus musculus [8] = assay: Time over MIC in C57B1 mouse at 150 mg/kg, po; assay type: ADME, organism-based; parameters: dose 150 mg/kg, route oral; conditions: in vivo; summary of the method: as §2
[9] = AUC in Wistar rat at 50 mg/kg, iv; assay type: ADME, organism-based; parameters: dose 50 mg/kg, route intravenous; conditions: plasma; summary of the method: as §2
Interstitial collagenase = biological target: T1, Interstitial collagenase (Homo sapiens, UniProt P03956); assay: Inhibition of human recombinant MMP1
T1 sequence (P03956 whole entry): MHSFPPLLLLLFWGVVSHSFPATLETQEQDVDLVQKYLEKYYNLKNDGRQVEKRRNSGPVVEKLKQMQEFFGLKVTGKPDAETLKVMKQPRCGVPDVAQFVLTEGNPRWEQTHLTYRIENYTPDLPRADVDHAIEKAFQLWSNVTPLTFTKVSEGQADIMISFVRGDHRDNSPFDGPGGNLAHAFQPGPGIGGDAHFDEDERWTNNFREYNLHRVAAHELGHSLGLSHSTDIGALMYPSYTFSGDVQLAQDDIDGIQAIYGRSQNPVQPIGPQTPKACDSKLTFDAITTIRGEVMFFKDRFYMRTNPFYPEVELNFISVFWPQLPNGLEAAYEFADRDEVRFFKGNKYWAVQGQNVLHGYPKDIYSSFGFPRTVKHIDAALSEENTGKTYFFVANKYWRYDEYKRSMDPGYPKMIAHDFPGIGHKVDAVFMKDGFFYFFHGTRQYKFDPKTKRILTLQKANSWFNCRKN
Summary of the method: (§3)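 Purified human recombinant enzyme tested at four different concentrations against the matching colorimetric or fluorescent peptide substrate for 3 h, with inhibitor at four to six concentrations. Activity was read as a colour or fluorescence change on a plate reader, and IC50 was calculated from these readings.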

[10] = biological target: T2, 72 kDa type IV collagenase (Homo sapiens, UniProt P08253); assay: Inhibition of human recombinant MMP2
Summary of the method: (§4)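 Human recombinant enzymes each incubated at four concentrations with a suitable colorimetric or fluorogenic peptide substrate for 3 h. Inhibitor tested at four to six concentrations. Activity read as colorimetric or fluorescence change on a plate reader.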
Target sequence in this assay (P08253 whole entry): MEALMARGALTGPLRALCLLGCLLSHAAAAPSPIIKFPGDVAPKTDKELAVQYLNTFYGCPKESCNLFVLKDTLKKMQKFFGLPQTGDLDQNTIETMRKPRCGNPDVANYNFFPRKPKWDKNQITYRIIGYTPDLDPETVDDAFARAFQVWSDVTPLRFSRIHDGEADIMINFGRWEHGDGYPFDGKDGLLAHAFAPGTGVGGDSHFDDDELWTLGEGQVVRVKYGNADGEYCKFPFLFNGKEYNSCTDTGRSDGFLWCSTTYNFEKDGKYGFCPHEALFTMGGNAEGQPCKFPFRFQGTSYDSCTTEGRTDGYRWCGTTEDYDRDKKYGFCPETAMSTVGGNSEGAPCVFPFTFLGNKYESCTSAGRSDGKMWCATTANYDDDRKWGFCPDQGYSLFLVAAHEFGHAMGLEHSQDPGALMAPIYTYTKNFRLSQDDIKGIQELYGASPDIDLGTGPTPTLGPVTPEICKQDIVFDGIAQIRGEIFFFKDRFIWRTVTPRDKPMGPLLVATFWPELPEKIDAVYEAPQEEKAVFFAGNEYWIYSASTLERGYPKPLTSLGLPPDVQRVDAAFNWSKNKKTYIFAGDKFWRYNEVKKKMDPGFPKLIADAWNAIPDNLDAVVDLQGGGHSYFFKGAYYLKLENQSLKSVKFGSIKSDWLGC

Stromelysin-1 = Stromelysin-1 (Homo sapiens, UniProt P08254); assay: Inhibition of human recombinant MMP3; summary of the method: as §4
Stromelysin-1, sequence (P08254 whole entry): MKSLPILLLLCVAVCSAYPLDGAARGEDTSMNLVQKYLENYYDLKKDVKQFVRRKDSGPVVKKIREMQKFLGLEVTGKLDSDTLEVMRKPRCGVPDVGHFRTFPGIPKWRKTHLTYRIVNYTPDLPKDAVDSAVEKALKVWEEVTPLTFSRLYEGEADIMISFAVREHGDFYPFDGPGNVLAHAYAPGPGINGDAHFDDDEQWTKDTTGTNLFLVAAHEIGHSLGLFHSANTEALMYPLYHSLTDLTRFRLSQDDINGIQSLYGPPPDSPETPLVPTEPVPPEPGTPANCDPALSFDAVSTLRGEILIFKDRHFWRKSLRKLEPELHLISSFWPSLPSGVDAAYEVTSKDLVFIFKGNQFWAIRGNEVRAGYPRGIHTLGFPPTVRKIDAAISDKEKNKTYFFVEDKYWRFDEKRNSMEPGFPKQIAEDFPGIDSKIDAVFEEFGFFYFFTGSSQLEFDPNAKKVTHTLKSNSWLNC

Neutrophil collagenase = Neutrophil collagenase (Homo sapiens, UniProt P22894); assay: Inhibition of human recombinant MMP8; summary of the method: as §4
Neutrophil collagenase, sequence (P22894 whole entry): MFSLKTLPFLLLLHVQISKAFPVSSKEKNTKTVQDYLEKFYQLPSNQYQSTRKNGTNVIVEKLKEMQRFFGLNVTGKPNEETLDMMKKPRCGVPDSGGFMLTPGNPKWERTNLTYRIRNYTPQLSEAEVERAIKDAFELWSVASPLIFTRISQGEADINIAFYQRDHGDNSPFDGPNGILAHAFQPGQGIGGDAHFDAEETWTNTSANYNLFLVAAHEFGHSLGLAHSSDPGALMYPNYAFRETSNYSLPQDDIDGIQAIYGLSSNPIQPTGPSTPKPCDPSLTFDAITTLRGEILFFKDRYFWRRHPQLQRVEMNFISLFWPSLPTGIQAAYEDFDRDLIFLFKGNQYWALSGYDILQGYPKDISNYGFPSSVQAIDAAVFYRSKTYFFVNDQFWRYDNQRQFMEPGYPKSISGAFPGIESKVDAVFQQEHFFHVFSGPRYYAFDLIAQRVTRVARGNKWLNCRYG

[11] = biological target: Matrix metalloproteinase-9 (Homo sapiens, UniProt P14780); assay: Inhibition of human recombinant MMP9; summary of the method: as §4
Matrix metalloproteinase-9, sequence (P14780 whole entry): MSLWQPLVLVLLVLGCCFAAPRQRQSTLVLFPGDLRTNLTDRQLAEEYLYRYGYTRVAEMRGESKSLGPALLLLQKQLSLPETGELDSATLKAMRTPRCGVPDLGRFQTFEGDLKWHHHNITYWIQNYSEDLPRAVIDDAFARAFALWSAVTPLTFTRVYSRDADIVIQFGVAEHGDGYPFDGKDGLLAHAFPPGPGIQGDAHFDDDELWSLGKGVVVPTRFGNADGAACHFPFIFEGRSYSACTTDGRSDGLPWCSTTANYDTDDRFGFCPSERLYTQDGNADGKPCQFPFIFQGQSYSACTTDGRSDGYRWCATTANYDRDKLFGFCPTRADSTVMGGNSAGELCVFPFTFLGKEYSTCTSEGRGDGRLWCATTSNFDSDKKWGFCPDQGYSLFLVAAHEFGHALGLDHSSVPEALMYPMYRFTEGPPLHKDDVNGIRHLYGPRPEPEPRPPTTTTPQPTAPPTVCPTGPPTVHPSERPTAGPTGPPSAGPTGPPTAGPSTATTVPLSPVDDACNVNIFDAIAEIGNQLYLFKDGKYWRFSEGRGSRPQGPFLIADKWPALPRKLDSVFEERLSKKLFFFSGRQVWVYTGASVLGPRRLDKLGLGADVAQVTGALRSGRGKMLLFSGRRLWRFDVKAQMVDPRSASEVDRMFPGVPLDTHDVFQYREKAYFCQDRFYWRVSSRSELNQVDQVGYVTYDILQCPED

[12] = biological target: Macrophage metalloelastase (Homo sapiens, UniProt P39900); assay: Inhibition of human recombinant MMP12; summary of the method: as §3
Macrophage metalloelastase, sequence (P39900 whole entry): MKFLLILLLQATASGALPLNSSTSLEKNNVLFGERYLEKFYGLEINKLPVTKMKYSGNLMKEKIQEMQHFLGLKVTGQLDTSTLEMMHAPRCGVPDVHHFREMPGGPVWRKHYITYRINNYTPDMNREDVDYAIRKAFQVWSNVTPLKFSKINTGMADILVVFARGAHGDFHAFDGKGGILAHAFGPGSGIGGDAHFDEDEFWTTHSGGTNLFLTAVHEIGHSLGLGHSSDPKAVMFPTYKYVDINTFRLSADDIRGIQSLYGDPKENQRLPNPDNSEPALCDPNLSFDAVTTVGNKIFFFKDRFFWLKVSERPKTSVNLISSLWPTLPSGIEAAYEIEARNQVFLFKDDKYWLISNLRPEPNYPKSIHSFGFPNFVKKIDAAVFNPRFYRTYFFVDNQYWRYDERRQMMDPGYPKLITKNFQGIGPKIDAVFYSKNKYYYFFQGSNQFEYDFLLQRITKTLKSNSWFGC

Collagenase 3 = Collagenase 3 (Homo sapiens, UniProt P45452); assay: Inhibition of human recombinant MMP13; summary of the method: as §4
[13] = biological target: Disintegrin and metalloproteinase domain-containing protein 17 (Homo sapiens, UniProt P78536); assay: Inhibition of human recombinant TACE; summary of the method: as §3
Disintegrin and metalloproteinase domain-containing protein 17, sequence (P78536 whole entry, the tested form may be a part): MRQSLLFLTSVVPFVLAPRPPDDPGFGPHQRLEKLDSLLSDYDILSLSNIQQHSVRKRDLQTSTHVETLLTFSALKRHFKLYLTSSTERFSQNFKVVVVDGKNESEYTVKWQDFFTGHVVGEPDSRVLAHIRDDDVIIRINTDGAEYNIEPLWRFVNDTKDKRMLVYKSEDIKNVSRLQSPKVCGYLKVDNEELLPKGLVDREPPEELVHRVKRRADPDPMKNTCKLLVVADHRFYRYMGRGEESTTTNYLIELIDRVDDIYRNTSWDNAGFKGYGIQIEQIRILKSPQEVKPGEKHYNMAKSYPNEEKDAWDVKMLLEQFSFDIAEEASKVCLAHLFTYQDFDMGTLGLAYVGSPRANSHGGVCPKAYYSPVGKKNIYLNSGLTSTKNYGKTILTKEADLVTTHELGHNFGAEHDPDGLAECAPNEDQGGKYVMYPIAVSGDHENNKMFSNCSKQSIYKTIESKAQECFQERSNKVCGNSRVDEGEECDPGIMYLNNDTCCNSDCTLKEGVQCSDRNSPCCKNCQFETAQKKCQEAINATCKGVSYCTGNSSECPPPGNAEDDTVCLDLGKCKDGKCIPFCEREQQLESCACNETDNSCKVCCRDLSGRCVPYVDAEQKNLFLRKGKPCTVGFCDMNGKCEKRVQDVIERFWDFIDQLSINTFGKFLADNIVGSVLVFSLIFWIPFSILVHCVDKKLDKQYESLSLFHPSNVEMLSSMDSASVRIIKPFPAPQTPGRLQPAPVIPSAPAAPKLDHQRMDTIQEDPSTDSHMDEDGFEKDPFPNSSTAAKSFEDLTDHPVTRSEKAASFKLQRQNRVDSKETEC

Mus musculus [14] = assay: Acute toxicity in C57B1 mouse at 50 to 500 mg/kg; assay type: organism-based; parameters: dose 50-500 mg/kg; conditions: in vivo
Summary of the method: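 C57Bl mice dosed intraperitoneally daily for two weeks at 50, 250 and 500 mg/kg; monitored for toxic signs and behavioural and nutritional status.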

B16-F10 [15] = assay: Reduction in tumor colonization in C57B1 mouse bearing B16F10 cells at 50 mg/kg, ip after 21 days; assay type: functional; parameters: scale not given: the % may be the effect or the level left; conditions: route intraperitoneal
Summary of the method: (§5)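 Female C57Bl mice given 50k B16F10 cells via tail vein; dosing started the same day, daily except weekends for three weeks, in PBS, ip or oral (dose-response 12.5–50 mg/kg ip). Lungs fixed at day 21 and metastatic foci counted; eight mice per group.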

B16-F10 [16] = assay: Reduction in tumor colonization in of C57B1 mouse bearing B16F10 cells at 50 mg/kg, po after 21 days; assay type: functional; parameters: scale not given: the % may be the effect or the level left; summary of the method: as §5
B16-F10 [17] = assay: Inhibition of metastasis formation in lungs of C57B1 mouse bearing B16F10 cells at 12.5 to 50 mg/kg, ip after 21 days; assay type: functional, Lung; conditions: dose mg/kg 12.5-50; route intraperitoneal; summary of the method: as §5
[18] = Reduction of local tumor growth in SCID mouse bearing human prostate tumor cells at 50 mg/kg, ip; assay type: functional; parameters: scale not given: the % may be the effect or the level left; conditions: route intraperitoneal; summary of the method: as §1
[19] = Elimination half life in Wistar rat at 50 mg/kg, iv; assay type: ADME, organism-based; parameters: dose 50 mg/kg, route intravenous; conditions: in vivo; summary of the method: as §2
[20] = Cmax in Wistar rat at 50 mg/kg, iv; assay type: ADME, organism-based; parameters: dose 50 mg/kg, route intravenous; conditions: in vivo; summary of the method: as §2
[21] = Clearance in Wistar rat at 50 mg/kg, iv; assay type: ADME, organism-based; parameters: dose 50 mg/kg, route intravenous; conditions: in vivo; summary of the method: as §2
[22] = Volume of distribution at steady state in Wistar rat at 50 mg/kg, iv; assay type: ADME, organism-based; parameters: dose 50 mg/kg, route intravenous; conditions: in vivo, read-out: Vdss; summary of the method: as §2
Rattus norvegicus [23] = assay: Time over MIC in Wistar rat at 50 mg/kg, iv; assay type: ADME, organism-based; parameters: dose 50 mg/kg, route intravenous; conditions: in vivo; summary of the method: as §2
[24] = AUC in Wistar rat at 150 mg/kg, po; assay type: ADME, organism-based; parameters: dose 150 mg/kg, route oral; conditions: plasma; summary of the method: as §2
[25] = Elimination half life in Wistar rat at 150 mg/kg, po; assay type: ADME, organism-based; parameters: dose 150 mg/kg, route oral; conditions: in vivo; summary of the method: as §2
[26] = Cmax in Wistar rat at 150 mg/kg, po; assay type: ADME, organism-based; parameters: dose 150 mg/kg, route oral; conditions: in vivo; summary of the method: as §2
[27] = Tmax in Wistar rat at 150 mg/kg, po; assay type: ADME, organism-based; parameters: dose 150 mg/kg, route oral; conditions: in vivo; summary of the method: as §2
[28] = Bioavailability in Wistar rat at 150 mg/kg, po; assay type: ADME, organism-based; conditions: in vivo; summary of the method: as §2
Rattus norvegicus [29] = assay: Time over MIC in Wistar rat at 150 mg/kg, po; assay type: ADME, organism-based; parameters: dose 150 mg/kg, route oral; conditions: in vivo; summary of the method: as §2
[30] = AUC in Wistar rat at 150 mg/kg, ip; assay type: ADME, organism-based; parameters: dose 150 mg/kg, route intraperitoneal; conditions: plasma; summary of the method: as §2
[31] = Elimination half life in Wistar rat at 150 mg/kg, ip; assay type: ADME, organism-based; parameters: dose 150 mg/kg, route intraperitoneal; conditions: in vivo; summary of the method: as §2
[32] = Cmax in Wistar rat at 150 mg/kg, ip; assay type: ADME, organism-based; parameters: dose 150 mg/kg, route intraperitoneal; conditions: in vivo; summary of the method: as §2
[33] = Tmax in Wistar rat at 150 mg/kg, ip; assay type: ADME, organism-based; parameters: dose 150 mg/kg, route intraperitoneal; conditions: in vivo; summary of the method: as §2
[34] = Bioavailability in Wistar rat at 150 mg/kg, ip; assay type: ADME, organism-based; conditions: in vivo; summary of the method: as §2
Rattus norvegicus [35] = assay: Time over MIC in Wistar rat at 150 mg/kg, ip; assay type: ADME, organism-based; parameters: dose 150 mg/kg, route intraperitoneal; conditions: in vivo; summary of the method: as §2
[36] = Apparent permeability in Wistar rat jejunum in using diffusion chamber; assay type: ADME, tissue-based
Summary of the method: (§6)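 Everted-free intestinal segments (jejunum, ileum, colon) from four animals mounted in Ussing chambers; compound at 600 µg/mL in mucosa buffer added to the mucosal side. Serosal samples taken at 30, 60, 90, 120, 150 min, mucosal at 0 and 150 min, with buffer replacement. Quantified by HPLC-MS; Papp reported with SD.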

[37] = Apparent permeability in Wistar rat ileum in using diffusion chamber; assay type: ADME, tissue-based; summary of the method: as §6
[38] = Apparent permeability in Wistar rat colon in Using diffusion chamber; assay type: ADME, tissue-based; conditions: not told; summary of the method: as §6
[39] = biological target: T2, 72 kDa type IV collagenase; conditions: 100 uM
Target sequence in this assay (P08253 110-660 limits assumed): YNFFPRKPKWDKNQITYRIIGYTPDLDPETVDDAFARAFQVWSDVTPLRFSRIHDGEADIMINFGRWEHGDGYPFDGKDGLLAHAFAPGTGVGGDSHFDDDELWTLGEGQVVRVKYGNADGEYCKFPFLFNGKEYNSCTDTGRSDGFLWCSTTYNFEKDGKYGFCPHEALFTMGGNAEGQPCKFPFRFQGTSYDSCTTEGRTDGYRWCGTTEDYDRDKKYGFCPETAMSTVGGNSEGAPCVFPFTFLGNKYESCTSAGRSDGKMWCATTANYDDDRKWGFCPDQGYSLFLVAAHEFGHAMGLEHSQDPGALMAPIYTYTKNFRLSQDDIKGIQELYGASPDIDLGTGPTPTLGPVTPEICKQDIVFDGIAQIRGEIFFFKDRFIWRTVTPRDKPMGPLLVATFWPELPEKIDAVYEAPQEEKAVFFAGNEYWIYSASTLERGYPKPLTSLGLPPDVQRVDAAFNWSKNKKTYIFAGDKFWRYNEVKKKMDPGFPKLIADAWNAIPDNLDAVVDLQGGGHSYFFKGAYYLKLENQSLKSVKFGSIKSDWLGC

Which results are given for N[C@H]1CCCC[C@H]1NC(=O)P(=O)(O)O (relative stereo)?
Activity [1]: 90%; Papp [2]: 83 nm/s; Papp [3]: 24 nm/s; Tmax [4]: 1 h; Cmax [5]: 0.544 µg/mL; AUC [6]: 4.5 µg·h/mL; half-life [7]: 13.5 h; T>MIC (Mus musculus [8]): > 12 h; AUC [9]: 127 µg·h/mL; IC50 (Interstitial collagenase): > 100 µM; IC50 [10]: 4 µM; IC50 (Stromelysin-1): > 100 µM; IC50 (Neutrophil collagenase): > 100 µM; IC50 [11]: 20 µM; IC50 [12]: > 100 µM; IC50 (Collagenase 3): > 100 µM; IC50 [13]: > 100 µM; Activity (Mus musculus [14]): Non-toxic; Activity (B16-F10 [15]): 85%; Activity (B16-F10 [16]): 95%; Inhibition (B16-F10 [17]): 50%; Activity [18]: 60%; half-life [19]: 0.313 h; Cmax [20]: 306 µg/mL; clearance [21]: 0.414 L/h/kg; Vd [22]: 0.186 L/kg; T>MIC (Rattus norvegicus [23]): > 4 h; AUC [24]: 1.32 µg·h/mL; half-life [25]: 2.1 h; Cmax [26]: 0.712 µg/mL; Tmax [27]: 0.29 h; bioavailability [28]: 0.35%; T>MIC (Rattus norvegicus [29]): > 6 h; AUC [30]: 44.6 µg·h/mL; half-life [31]: 1.8 h; Cmax [32]: 144 µg/mL; Tmax [33]: 30 s; bioavailability [34]: 11.8%; T>MIC (Rattus norvegicus [35]): > 24 h; Papp [36]: 79 nm/s; Papp [37]: 70.1 nm/s; Papp [38]: 92.7 nm/s; inhibition [39]: 90%

Which results are given for N[C@@H]1CCCC[C@H]1NC(=O)P(=O)(O)O (relative stereo)?
IC50 (Interstitial collagenase): 90 µM; IC50 [10]: > 100 µM; IC50 (Stromelysin-1): 25 µM; IC50 (Neutrophil collagenase): 50 µM; IC50 [11]: > 100 µM; IC50 [12]: > 100 µM; IC50 (Collagenase 3): 55 µM; IC50 [13]: > 100 µM
